Reference: ChEMBL document CHEMBL1157732, “Piperazinyl pyrimidine derivatives as potent gamma-secretase modulators” (Bioorg Med Chem Lett, 2010)

system: not listed separately; experiment: Activity at gamma-secretase expressed in human SH-SY5Y cells assessed as inhibition of amyloid beta 42 production by electrochemiluminescence assay; type: cell-based
Summary of the method: (§1)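 SH-SY5Y cells stably overexpressing the β-APP C-terminal fragment SPA4CT; Aβ40 and Aβ42 peptides secreted into the medium quantified by electrochemiluminescent detection; IC50 values derived from these measurements.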

| IC50 [nM] | SMILES |
| --- | --- |
| 400 | COc1ccc(N2CCN(c3nc(Nc4cc(C(C)(C)C)ccc4C)cc(S(C)(=O)=O)n3)CC2(C)C)cc1 |
| 3440 | CCOc1ccc(Nc2ccnc(N3CCN(c4ccc(OC)cc4)C(C)(C)C3)n2)c(C)c1 |
| 572 | COc1ccc(N2CCN(c3nc(CC(=O)O)cc(Nc4cc(C(C)(C)C)ccc4C)n3)CC2(C)C)cc1 |
| 112 | COc1ccc(N2CCN(c3nc(Nc4cc(C(C)(C)C)ccc4C)cc(C(=O)NCCN(C)C)n3)CC2(C)C)cc1 |
| 348 | COc1ccc(N2CCN(c3nc(CS(C)(=O)=O)cc(Nc4cc(C(C)(C)C)ccc4C)n3)CC2(C)C)cc1 |
| 263 | COc1ccc(N2CCN(c3nc(Nc4cc(C(C)(C)C)ccc4C)cc(OCCN4CCOCC4)n3)CC2(C)C)cc1 |
| 194 | COc1ccc(N2CCN(c3nc(Nc4cc(C(C)(C)C)ccc4C)cc(C(=O)NCC4CCCO4)n3)CC2(C)C)cc1 (stereo not given) |
| 1910 | CCN(CC)c1cc(C)c(Nc2ccnc(N3CCN(c4ccc(OC)cc4)CC3)n2)cc1C |
| 150 | COc1ccc(N2CCN(c3nccc(Nc4cc(C(C)(C)C)nn4C)n3)CC2(C)C)cc1 |
| 1000 | COc1ccc(N2CCN(c3nccc(Nc4cc(C)ccc4C)n3)CC2(C)C)cc1 |
| 255 | COc1ccc(N2CCN(c3nccc(Nc4cc(C(C)(C)C)ccc4C)n3)CC2(C)C)cc1 |
| 235 | COc1ccc(N2CCN(c3nc(Nc4cc(C(C)(C)C)ccc4C)cc(OCCC4CCCN4C)n3)CC2(C)C)cc1 (stereo not given) |
| 410 | COc1ccc(N2CCN(c3nccc(Nc4cc(-c5ccccc5)ccc4C)n3)CC2(C)C)cc1 |
| 216 | COc1ccc(N2CCN(c3nc(Nc4cc(C(C)(C)C)ccc4C)cc(OCCC(C)(C)O)n3)CC2(C)C)cc1 |
| 85 | COC(=O)c1cc(Nc2cc(C(C)(C)C)ccc2C)nc(N2CCN(c3ccc(OC)cc3)C(C)(C)C2)n1 |
| 262 | COc1ccc(N2CCN(c3nc(Nc4cc(C(C)(C)C)ccc4C)cc(OC)n3)CC2(C)C)cc1 |
| 213 | COc1ccc(N2CCN(c3nc(Nc4cc(C(C)(C)C)ccc4C)cc(N(C)CCN(C)C)n3)CC2(C)C)cc1 |
| 307 | CNC(=O)c1cc(Nc2cc(C(C)(C)C)ccc2C)nc(N2CCN(c3ccc(OC)cc3)C(C)(C)C2)n1 |
| 234 | COc1ccc(N2CCN(c3nc(Nc4cc(C(C)(C)C)ccc4C)cc(C(=O)O)n3)CC2(C)C)cc1 |
| 169 | CCN(CC)c1cc(C)c(Nc2ccnc(N3CCN(c4ccc(OC)cc4)C(C)(C)C3)n2)cc1C |
| 35.6 | CCOc1cc(C)c(Nc2ccnc(N3CCN(c4ccc(OC)cc4)C(C)(C)C3)n2)cc1C(C)C |
| 108 | COc1ccc(N2CCN(c3nc(Nc4cc(C(C)(C)C)ccc4C)cc(OCCN(C)C)n3)CC2(C)C)cc1 |
| 272 | COc1ccc(N2CCN(c3nccc(Nc4cc(C(C)(C)C)nn4CC(F)(F)F)n3)CC2(C)C)cc1 |
| 88 | COc1ccc(N2CCN(c3nc(N)cc(Nc4cc(C(C)(C)C)ccc4C)n3)CC2(C)C)cc1 |
| 34 | COc1ccc(N2CCN(c3nc(CO)cc(Nc4cc(C(C)(C)C)ccc4C)n3)CC2(C)C)cc1 |
| 695 | COc1ccc(N2CCN(c3nccc(Nc4cc(C(C)(C)C)ccc4Cl)n3)CC2(C)C)cc1 |
| 534 | CCOc1cc(C)c(Nc2ccnc(N3CCN(c4ccc(OC)cc4)C(C)(C)C3)n2)cc1C |

system: not listed separately; experiment: Activity at gamma-secretase expressed in human SH-SY5Y cells assessed as inhibition of amyloid beta 40 production by electrochemiluminescence assay; type: cell-based; summary of the method: as §1

| IC50 [nM] | SMILES |
| --- | --- |
| 5780 | COc1ccc(N2CCN(c3nc(Nc4cc(C(C)(C)C)ccc4C)cc(S(C)(=O)=O)n3)CC2(C)C)cc1 |
| 10000 | CCOc1ccc(Nc2ccnc(N3CCN(c4ccc(OC)cc4)C(C)(C)C3)n2)c(C)c1 |
| 6410 | COc1ccc(N2CCN(c3nc(CC(=O)O)cc(Nc4cc(C(C)(C)C)ccc4C)n3)CC2(C)C)cc1 |
| 1710 | COc1ccc(N2CCN(c3nc(Nc4cc(C(C)(C)C)ccc4C)cc(C(=O)NCCN(C)C)n3)CC2(C)C)cc1 |
| 6460 | COc1ccc(N2CCN(c3nc(CS(C)(=O)=O)cc(Nc4cc(C(C)(C)C)ccc4C)n3)CC2(C)C)cc1 |
| 6150 | COc1ccc(N2CCN(c3nc(Nc4cc(C(C)(C)C)ccc4C)cc(OCCN4CCOCC4)n3)CC2(C)C)cc1 |
| 8120 | COc1ccc(N2CCN(c3nc(Nc4cc(C(C)(C)C)ccc4C)cc(C(=O)NCC4CCCO4)n3)CC2(C)C)cc1 (stereo not given) |
| 3740 | CCN(CC)c1cc(C)c(Nc2ccnc(N3CCN(c4ccc(OC)cc4)CC3)n2)cc1C |
| 1940 | COc1ccc(N2CCN(c3nccc(Nc4cc(C(C)(C)C)nn4C)n3)CC2(C)C)cc1 |
| 4580 | COc1ccc(N2CCN(c3nccc(Nc4cc(C)ccc4C)n3)CC2(C)C)cc1 |
| 5560 | COc1ccc(N2CCN(c3nccc(Nc4cc(C(C)(C)C)ccc4C)n3)CC2(C)C)cc1 |
| 5600 | COc1ccc(N2CCN(c3nc(Nc4cc(C(C)(C)C)ccc4C)cc(OCCC4CCCN4C)n3)CC2(C)C)cc1 (stereo not given) |
| 2280 | COc1ccc(N2CCN(c3nccc(Nc4cc(-c5ccccc5)ccc4C)n3)CC2(C)C)cc1 |
| 5450 | COc1ccc(N2CCN(c3nc(Nc4cc(C(C)(C)C)ccc4C)cc(OCCC(C)(C)O)n3)CC2(C)C)cc1 |
| 2290 | COC(=O)c1cc(Nc2cc(C(C)(C)C)ccc2C)nc(N2CCN(c3ccc(OC)cc3)C(C)(C)C2)n1 |
| 5680 | COc1ccc(N2CCN(c3nc(Nc4cc(C(C)(C)C)ccc4C)cc(OC)n3)CC2(C)C)cc1 |
| 1970 | COc1ccc(N2CCN(c3nc(Nc4cc(C(C)(C)C)ccc4C)cc(N(C)CCN(C)C)n3)CC2(C)C)cc1 |
| 2980 | CNC(=O)c1cc(Nc2cc(C(C)(C)C)ccc2C)nc(N2CCN(c3ccc(OC)cc3)C(C)(C)C2)n1 |
| 1930 | COc1ccc(N2CCN(c3nc(Nc4cc(C(C)(C)C)ccc4C)cc(C(=O)O)n3)CC2(C)C)cc1 |
| 2950 | CCN(CC)c1cc(C)c(Nc2ccnc(N3CCN(c4ccc(OC)cc4)C(C)(C)C3)n2)cc1C |
| 737 | CCOc1cc(C)c(Nc2ccnc(N3CCN(c4ccc(OC)cc4)C(C)(C)C3)n2)cc1C(C)C |
| 1590 | COc1ccc(N2CCN(c3nc(Nc4cc(C(C)(C)C)ccc4C)cc(OCCN(C)C)n3)CC2(C)C)cc1 |
| 5090 | COc1ccc(N2CCN(c3nccc(Nc4cc(C(C)(C)C)nn4CC(F)(F)F)n3)CC2(C)C)cc1 |
| 830 | COc1ccc(N2CCN(c3nc(N)cc(Nc4cc(C(C)(C)C)ccc4C)n3)CC2(C)C)cc1 |
| 823 | COc1ccc(N2CCN(c3nc(CO)cc(Nc4cc(C(C)(C)C)ccc4C)n3)CC2(C)C)cc1 |
| 1000 | COc1ccc(N2CCN(c3nccc(Nc4cc(C(C)(C)C)ccc4Cl)n3)CC2(C)C)cc1 |
| 6300 | CCOc1cc(C)c(Nc2ccnc(N3CCN(c4ccc(OC)cc4)C(C)(C)C3)n2)cc1C |

target: Gamma-secretase (Homo sapiens) (UniProt Q96BI3+Q9NZ42+Q8WW43+P49768+Q92542+P49810); experiment: Selectivity ratio, IC50 for human gamma-secretase-mediated NotchdeltaE cleavage to IC50 for gamma-secretase-mediated amyloid beta 42 production; type: protein-complex assay

| Ratio IC50 | SMILES |
| --- | --- |
| > 190 | COc1ccc(N2CCN(c3nc(Nc4cc(C(C)(C)C)ccc4C)cc(OCCN4CCOCC4)n3)CC2(C)C)cc1 |
| > 250 | COc1ccc(N2CCN(c3nc(Nc4cc(C(C)(C)C)ccc4C)cc(C(=O)NCC4CCCO4)n3)CC2(C)C)cc1 (stereo not given) |
| > 210 | COc1ccc(N2CCN(c3nc(Nc4cc(C(C)(C)C)ccc4C)cc(OCCC4CCCN4C)n3)CC2(C)C)cc1 (stereo not given) |
| > 230 | COc1ccc(N2CCN(c3nc(Nc4cc(C(C)(C)C)ccc4C)cc(OCCC(C)(C)O)n3)CC2(C)C)cc1 |
| > 190 | COc1ccc(N2CCN(c3nc(Nc4cc(C(C)(C)C)ccc4C)cc(OC)n3)CC2(C)C)cc1 |
| 270 | COc1ccc(N2CCN(c3nc(Nc4cc(C(C)(C)C)ccc4C)cc(OCCN(C)C)n3)CC2(C)C)cc1 |
| 390 | COc1ccc(N2CCN(c3nc(N)cc(Nc4cc(C(C)(C)C)ccc4C)n3)CC2(C)C)cc1 |
| 180 | COc1ccc(N2CCN(c3nc(CO)cc(Nc4cc(C(C)(C)C)ccc4C)n3)CC2(C)C)cc1 |

target: Gamma-secretase; experiment: Inhibition of gamma-secretase-mediated NotchdeltaE cleavage in human HeLa cells by luciferase assay; type: cell-based

| IC50 [nM] | SMILES |
| --- | --- |
| > 50000 | COc1ccc(N2CCN(c3nc(Nc4cc(C(C)(C)C)ccc4C)cc(OCCN4CCOCC4)n3)CC2(C)C)cc1 |
| > 50000 | COc1ccc(N2CCN(c3nc(Nc4cc(C(C)(C)C)ccc4C)cc(C(=O)NCC4CCCO4)n3)CC2(C)C)cc1 (stereo not given) |
| > 50000 | COc1ccc(N2CCN(c3nc(Nc4cc(C(C)(C)C)ccc4C)cc(OCCC4CCCN4C)n3)CC2(C)C)cc1 (stereo not given) |
| > 50000 | COc1ccc(N2CCN(c3nc(Nc4cc(C(C)(C)C)ccc4C)cc(OCCC(C)(C)O)n3)CC2(C)C)cc1 |
| > 50000 | COc1ccc(N2CCN(c3nc(Nc4cc(C(C)(C)C)ccc4C)cc(OC)n3)CC2(C)C)cc1 |
| 28800 | COc1ccc(N2CCN(c3nc(Nc4cc(C(C)(C)C)ccc4C)cc(OCCN(C)C)n3)CC2(C)C)cc1 |
| 34400 | COc1ccc(N2CCN(c3nc(N)cc(Nc4cc(C(C)(C)C)ccc4C)n3)CC2(C)C)cc1 |
| 6140 | COc1ccc(N2CCN(c3nc(CO)cc(Nc4cc(C(C)(C)C)ccc4C)n3)CC2(C)C)cc1 |
